The source of these data is ChEMBL document CHEMBL5329156, “Discovery and development of novel substituted monohydrazides as potent antifungal agents” (RSC Med Chem, 2023).

What all share (type): functional
One assay deals with Aspergillus nidulans. The assay is described as follows: Antifungal activity against Aspergillus nidulans ATCC 38163 assessed as fungal growth inhibition by double dilution method.
For assay [1], the system named is Candida albicans. The assay is described as follows: Antifungal activity against itraconazole/fluconazole susceptible Candida albicans ATCC MYA-2310 assessed as fungal growth inhibition by double dilution method. The method in brief: (§1)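 Broth microdilution after CLSI M27-A3/M38-A2 with minor modifications. A single colony was grown overnight in YPD at 35 °C with shaking at 200 rpm. Cells were mixed 1:1 with compound (final 0.06-31.3 µg/mL, from DMSO stocks) and incubated 48 h at 35 °C.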

Assay [2] deals with Candida albicans. The assay is described as follows: Antifungal activity against Candida albicans ATCC 10231 assessed as fungal growth inhibition by double dilution method. A digest of the protocol: (§2)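 Broth microdilution after CLSI M27-A3/M38-A2 with minor changes. Single colony grown overnight in YPD at 35 °C, 200 rpm. Compound final range 0.06-31.3 µg/mL; incubated 48 h at 35 °C.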

The test system of assay [3] is Candida albicans. The assay is described as follows: Antifungal activity against itraconazole/fluconazole susceptible Candida albicans ATCC MYA-2876 assessed as fungal growth inhibition by double dilution method. The method in brief: as §1
In assay [4] the test system is Candida albicans. The assay can be described thus: Antifungal activity against itraconazole/fluconazole resistant Candida albicans ATCC MYA-1237 assessed as fungal growth inhibition by double dilution method. The method in brief:
as §1

In another assay the test system is Aspergillus terreus. The assay can be described thus: Antifungal activity against Aspergillus terreus ATCC MYA-3633 assessed as fungal growth inhibition by double dilution method.
A further assay has as its system Cryptococcus neoformans. The assay is described as follows: Antifungal activity against Cryptococcus neoformans ATCC MYA-895 assessed as fungal growth inhibition by double dilution method. A digest of the protocol: as §2
The subject of assay [5] is Candida albicans. The assay can be described thus: Antifungal activity against itraconazole/fluconazole resistant Candida albicans ATCC 90819 assessed as fungal growth inhibition by double dilution method. A digest of the protocol: as §1
The subject of assay [6] is [Candida] auris. The assay is described as follows: Antifungal activity against Candida auris AR Bank # 0390 assessed as fungal growth inhibition by double dilution method. The settings on record: Candidozyma auris. A digest of the protocol: as §2
The subject of assay [7] is Aspergillus fumigatus. The assay can be described thus: Antifungal activity against Aspergillus fumigatus NRRL 163 assessed as fungal growth inhibition by double dilution method.
For assay [8], the system named is [Candida] auris. The assay can be described thus: Antifungal activity against Candida auris AR Bank # 0384 assessed as fungal growth inhibition by double dilution method. The following applies: Candidozyma auris. The method in brief:
as §2

Assay [9] has as its system Candida albicans. The assay can be described thus: Antifungal activity against itraconazole/fluconazole resistant Candida albicans ATCC MYA-1003 assessed as fungal growth inhibition by double dilution method. The method in brief:
as §1

Assay [10] has as its system Nakaseomyces glabratus. The assay can be described thus: Antifungal activity against Candida glabrata ATCC 2001 assessed as fungal growth inhibition by double dilution method. The method in brief:
as §2

Assay [11] concerns Candida albicans. The assay can be described thus: Antifungal activity against Candida albicans ATCC 64124 assessed as fungal growth inhibition by double dilution method. The method in brief: as §1
The next assay has as its system Aspergillus flavus. The assay can be described thus: Antifungal activity against Aspergillus flavus ATCC MYA-3631 assessed as fungal growth inhibition by double dilution method.
Assay [12] has as its system Nakaseomyces glabratus. The assay is described as follows: Antifungal activity against Candida glabrata ATCC 22019 assessed as fungal growth inhibition by double dilution method. A digest of the protocol:
as §2

The subject of assay [13] is Aspergillus fumigatus. The assay is described as follows: Antifungal activity against Aspergillus fumigatus NRRL 6113 assessed as fungal growth inhibition by double dilution method.
In another assay the test system is Pichia kudriavzevii. The assay is described as follows: Antifungal activity against Pichia kudriavzevii ATCC 6258 assessed as fungal growth inhibition by double dilution method. The method in brief: as §2
Assay [14] has as its system Aspergillus fumigatus. The assay is described as follows: Antifungal activity against Aspergillus fumigatus NRRL 5109 assessed as fungal growth inhibition by double dilution method.

Converted amounts (≈) assume the structure as drawn. Bounds are passed on as bounds.

With `O=C(NNc1ccc(F)cc1)c1cccc(F)n1`, the MIC worked out at 0.98 µg/mL (≈ 3.93 µM) with Aspergillus nidulans; 3.9 µg/mL (≈ 15.6 µM) in the assay with Candida albicans [1]; 0.24 µg/mL (≈ 0.963 µM) in the assay on Candida albicans [2]; 1.95 µg/mL (≈ 7.82 µM) with Candida albicans [3]; 1.95 µg/mL (≈ 7.82 µM) in the assay with Candida albicans [4]; 1.95 µg/mL (≈ 7.82 µM) with Aspergillus terreus. The MIC with Cryptococcus neoformans came out at 0.49 µg/mL (≈ 1.97 µM); in the assay with Candida albicans [5] it was 1.95 µg/mL (≈ 7.82 µM); in assay [Candida] auris [6], 0.98 µg/mL (≈ 3.93 µM); with Aspergillus fumigatus [7], 31.3 µg/mL (≈ 126 µM); in assay [Candida] auris [8] it was 1.95 µg/mL (≈ 7.82 µM); in the assay with Candida albicans [9] it was 0.98 µg/mL (≈ 3.93 µM). Further, the MIC with Nakaseomyces glabratus [10] was determined as 15.6 µg/mL (≈ 62.6 µM); in the assay on Candida albicans [11] it was 0.98 µg/mL (≈ 3.93 µM); with Aspergillus flavus, 7.8 µg/mL (≈ 31.3 µM); with Nakaseomyces glabratus [12] it was 3.9 µg/mL (≈ 15.6 µM); in the assay with Aspergillus fumigatus [13], 15.6 µg/mL (≈ 62.6 µM); in the assay with Pichia kudriavzevii, 0.49 µg/mL (≈ 1.97 µM). Further, the MIC in the assay with Aspergillus fumigatus [14] amounted to 15.6 µg/mL (≈ 62.6 µM).
As for `COc1ccc(NNC(=O)c2ccc(F)cn2)cc1`, the minimum inhibitory concentration (MIC) stood at 1.95 µg/mL (≈ 7.46 µM) with Aspergillus nidulans; 0.98 µg/mL (≈ 3.75 µM) in the assay with Candida albicans [1]; 0.24 µg/mL (≈ 0.919 µM) in the assay with Candida albicans [2]; 0.98 µg/mL (≈ 3.75 µM) with Candida albicans [3]; 0.49 µg/mL (≈ 1.88 µM) with Candida albicans [4]; 31.3 µg/mL (≈ 120 µM) with Aspergillus terreus. The MIC was at most 0.06 µg/mL with Cryptococcus neoformans; 0.98 µg/mL (≈ 3.75 µM) in the assay with Candida albicans [5]; 0.49 µg/mL (≈ 1.88 µM) in assay [Candida] auris [6]; over 31.3 µg/mL with Aspergillus fumigatus [7]; 3.9 µg/mL (≈ 14.9 µM) in assay [Candida] auris [8]; 0.49 µg/mL (≈ 1.88 µM) in the assay on Candida albicans [9]. The MIC was 1.95 µg/mL (≈ 7.46 µM) in the assay with Nakaseomyces glabratus [10]; 0.98 µg/mL (≈ 3.75 µM) with Candida albicans [11]; over 31.3 µg/mL in the assay with Aspergillus flavus; 3.9 µg/mL (≈ 14.9 µM) in the assay with Nakaseomyces glabratus [12]; over 31.3 µg/mL with Aspergillus fumigatus [13]; 0.24 µg/mL (≈ 0.919 µM) in the assay on Pichia kudriavzevii. In addition, the MIC in the assay on Aspergillus fumigatus [14] is over 31.3 µg/mL.
`O=C(NNc1ccc(F)cc1)c1ccc(F)cc1F`: the MIC turned out to be 3.9 µg/mL (≈ 14.6 µM) in the assay with Aspergillus nidulans; 3.9 µg/mL (≈ 14.6 µM) in the assay with Candida albicans [1]; 0.49 µg/mL (≈ 1.84 µM) with Candida albicans [2]; 7.8 µg/mL (≈ 29.3 µM) in the assay on Candida albicans [3]; 1.95 µg/mL (≈ 7.32 µM) in the assay with Candida albicans [4]; 3.9 µg/mL (≈ 14.6 µM) in the assay on Aspergillus terreus. The MIC with Cryptococcus neoformans was 0.49 µg/mL (≈ 1.84 µM); with Candida albicans [5], 1.95 µg/mL (≈ 7.32 µM); in [Candida] auris [6], 1.95 µg/mL (≈ 7.32 µM); in the assay with Aspergillus fumigatus [7], over 31.3 µg/mL; in assay [Candida] auris [8], 1.95 µg/mL (≈ 7.32 µM); with Candida albicans [9], 1.95 µg/mL (≈ 7.32 µM). Further, the MIC in the assay on Nakaseomyces glabratus [10] was 7.8 µg/mL (≈ 29.3 µM); in the assay with Candida albicans [11], 7.8 µg/mL (≈ 29.3 µM); with Aspergillus flavus, over 31.3 µg/mL; in the assay on Nakaseomyces glabratus [12], 15.6 µg/mL (≈ 58.6 µM); in the assay on Aspergillus fumigatus [13], over 31.3 µg/mL; in the assay on Pichia kudriavzevii it was 1.95 µg/mL (≈ 7.32 µM). The MIC with Aspergillus fumigatus [14] was over 31.3 µg/mL.
For `O=C(NNc1cccc(F)c1)c1nc(F)ccc1F`, the MIC with Aspergillus nidulans turned out to be 1.95 µg/mL (≈ 7.3 µM); with Candida albicans [1], 1.95 µg/mL (≈ 7.3 µM); in the assay on Candida albicans [2], 0.98 µg/mL (≈ 3.67 µM); in the assay with Candida albicans [3], 1.95 µg/mL (≈ 7.3 µM); in the assay on Candida albicans [4], 1.95 µg/mL (≈ 7.3 µM); in the assay with Aspergillus terreus it was 3.9 µg/mL (≈ 14.6 µM). In addition, the MIC was at most 0.06 µg/mL in the assay with Cryptococcus neoformans; 3.9 µg/mL (≈ 14.6 µM) with Candida albicans [5]; 1.95 µg/mL (≈ 7.3 µM) in [Candida] auris [6]; over 31.3 µg/mL in the assay with Aspergillus fumigatus [7]; 1.95 µg/mL (≈ 7.3 µM) in assay [Candida] auris [8]; 0.98 µg/mL (≈ 3.67 µM) with Candida albicans [9]. The MIC in the assay with Nakaseomyces glabratus [10] was 15.6 µg/mL (≈ 58.4 µM); with Candida albicans [11], 0.98 µg/mL (≈ 3.67 µM); with Aspergillus flavus it was over 31.3 µg/mL; in the assay on Nakaseomyces glabratus [12], 7.8 µg/mL (≈ 29.2 µM); in the assay with Aspergillus fumigatus [13], over 31.3 µg/mL; in the assay with Pichia kudriavzevii, 0.49 µg/mL (≈ 1.83 µM). In addition, the MIC in the assay on Aspergillus fumigatus [14] is over 31.3 µg/mL.
Take `O=C(NNc1ccc(F)cc1)c1ncc(F)cc1F`: the MIC with Aspergillus nidulans amounted to 0.49 µg/mL (≈ 1.83 µM); in the assay on Candida albicans [1], 3.9 µg/mL (≈ 14.6 µM); in the assay with Candida albicans [2], 0.98 µg/mL (≈ 3.67 µM); in the assay with Candida albicans [3] it was 1.95 µg/mL (≈ 7.3 µM); in the assay with Candida albicans [4] it was 1.95 µg/mL (≈ 7.3 µM); in the assay on Aspergillus terreus it was 3.9 µg/mL (≈ 14.6 µM). For the same molecule, the MIC in the assay with Cryptococcus neoformans is 0.49 µg/mL (≈ 1.83 µM); in the assay with Candida albicans [5], 1.95 µg/mL (≈ 7.3 µM); in assay [Candida] auris [6] it was 0.98 µg/mL (≈ 3.67 µM); in the assay with Aspergillus fumigatus [7] it was over 31.3 µg/mL; in assay [Candida] auris [8], 1.95 µg/mL (≈ 7.3 µM); in the assay with Candida albicans [9], 0.98 µg/mL (≈ 3.67 µM). For the same molecule, the MIC is 15.6 µg/mL (≈ 58.4 µM) in the assay on Nakaseomyces glabratus [10]; 1.95 µg/mL (≈ 7.3 µM) in the assay on Candida albicans [11]; 7.8 µg/mL (≈ 29.2 µM) in the assay with Aspergillus flavus; 3.9 µg/mL (≈ 14.6 µM) in the assay on Nakaseomyces glabratus [12]; over 31.3 µg/mL in the assay with Aspergillus fumigatus [13]; 0.49 µg/mL (≈ 1.83 µM) with Pichia kudriavzevii. In addition, in the assay on Aspergillus fumigatus [14], the MIC is over 31.3 µg/mL.
Take `COc1cccc(NNC(=O)c2ccc(F)cn2)c1`: the MIC was 1.95 µg/mL (≈ 7.46 µM) in the assay with Aspergillus nidulans; 1.95 µg/mL (≈ 7.46 µM) in the assay with Candida albicans [1]; 0.24 µg/mL (≈ 0.919 µM) in the assay with Candida albicans [2]; 0.49 µg/mL (≈ 1.88 µM) in the assay with Candida albicans [3]; 1.95 µg/mL (≈ 7.46 µM) in the assay on Candida albicans [4]; 3.9 µg/mL (≈ 14.9 µM) with Aspergillus terreus. Moreover, the MIC is 0.24 µg/mL (≈ 0.919 µM) in the assay with Cryptococcus neoformans; 3.9 µg/mL (≈ 14.9 µM) in the assay on Candida albicans [5]; 0.98 µg/mL (≈ 3.75 µM) in assay [Candida] auris [6]; over 31.3 µg/mL in the assay with Aspergillus fumigatus [7]; 1.95 µg/mL (≈ 7.46 µM) in [Candida] auris [8]; 0.98 µg/mL (≈ 3.75 µM) in the assay on Candida albicans [9]. The MIC is 15.6 µg/mL (≈ 59.7 µM) with Nakaseomyces glabratus [10]; 0.98 µg/mL (≈ 3.75 µM) with Candida albicans [11]; over 31.3 µg/mL in the assay on Aspergillus flavus; 3.9 µg/mL (≈ 14.9 µM) in the assay with Nakaseomyces glabratus [12]; over 31.3 µg/mL with Aspergillus fumigatus [13]; 0.24 µg/mL (≈ 0.919 µM) in the assay on Pichia kudriavzevii. Moreover, the MIC with Aspergillus fumigatus [14] is over 31.3 µg/mL.

Broadly, the MIC is the smallest concentration in the dilution series that meets the test's criterion for growth inhibition.
